Source: PubChem
SIRT5 inh: inhibitors of human sirtuin-5 desuccinylase | Q9NXA8 | Purified SirT5, succinyl-peptide AMC, trypsin-coupled fluorescence | inhibition, % at 15 µM | 330,000 compounds, 1.1% hits; in the data active means inhibition above about 15%; inconclusive means no clear call, values can overlap the other calls
Target sequence (Q9NXA8 whole entry, looked up): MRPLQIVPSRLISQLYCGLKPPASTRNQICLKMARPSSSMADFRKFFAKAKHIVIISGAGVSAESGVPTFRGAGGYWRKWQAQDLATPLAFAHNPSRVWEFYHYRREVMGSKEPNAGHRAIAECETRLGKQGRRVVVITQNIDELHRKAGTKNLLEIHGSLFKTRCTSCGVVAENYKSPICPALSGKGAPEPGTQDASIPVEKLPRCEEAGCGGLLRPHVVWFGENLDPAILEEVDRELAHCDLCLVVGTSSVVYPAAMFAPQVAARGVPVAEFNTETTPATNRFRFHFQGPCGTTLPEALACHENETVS
Ecoli rRNA inh: selective bacterial rRNA inhibition in E. coli; E. coli WT GFP vs humanized-ribosome RFP mutants, fluorescence, 24 h; stronger effect = lower value; DMSO median 0, no signal -100; GFP signal change (wild-type ribosome), % (no concentration beside the values); 350,000 compounds, 1.6% hits; AID 720706;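 active means significant combined selectivity score with lowered wild-type GFP, culture density cut under 30%, mutant RFP and density less affected; inactive means any of these conditions unmet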
Cneo AK release: Cryptococcus neoformans lysis via adenylate kinase release; C. neoformans lysis, adenylate kinase release luminescence, 4 h; normalised: neutral wells 0, clomiphene wells 100; lysis activity, % at 15 µM; 360,000 compounds, 0.2% hits;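 active means mean lysis activity across replicates of at least 80%, whatever share of replicates individually reach that level; inactive means mean lysis activity below 80%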
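Assay system: log-phase C. neoformans yeast / Quantity: yeast cell density of 5 × 10^6 cells/mL / Medium: fresh YPD growth medium / Compound: single dose / Timing: static 4 h at 37 °C with compound, 1 h detection / Measured by: adenylate kinase release luminescence / Read-out: lysis from increased AK signal / Benchmarks: Clomiphene as positive lysis control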
PGC1a acetyl inh: lowers PGC1a acetylation signal in U2OS cells. 350,000 compounds, 0.17% hits. AlphaScreen anti-acetyl-lysine; with virally co-expressed GCN5 acetyltransferase. inhibition, % at 15.6 µM;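 active means every replicate shows inhibition of at least 40%; inconclusive means mean inhibition at least 40% but some replicate below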;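 further: 0% = neutral control wells and 100% = positive control wells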
Statin myotox sup: protects C2C12 myotubes from simvastatin toxicity | ATP luminescence, 48 h; scaled: DMSO 0, geranylgeraniol control 100 | rescue of ATP level, % at 7.49 µM | 330,000 compounds, 0.78% hits | AID 602340;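 active means mean ATP rescue above about 67%, or every replicate alone reaching that limit, limit read from the data, passing the limit was not always enough; inconclusive means no clear call, values can overlap the other calls; inactive means mean under the limit and some replicate under it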;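 further: myotubes were challenged with 10 µM simvastatin during compound exposure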
S100A4 MyoIIA: S100A4-myosin IIA interaction inhibition. AID 652163. 360,000 compounds, 0.14% hits. inhibition, % at 10.7 µM. P26447. S100A4/TAMRA-MyoIIA peptide fluorescence polarization;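 active means mean inhibition of at least 70% across replicates, with every replicate also reaching that level; inconclusive means mean inhibition reaches 70% but some replicates fall short; inactive means mean inhibition below 70%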
Target sequence (P26447 whole entry, looked up): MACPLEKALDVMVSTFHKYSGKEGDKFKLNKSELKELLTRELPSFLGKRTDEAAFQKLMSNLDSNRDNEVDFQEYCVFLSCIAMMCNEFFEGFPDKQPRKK
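Material: S100A4 monomer (human). Medium: Calcium-containing HEPES buffer, pH 7.2. Probe or stimulus: labelled myosin peptide probe, 5 nM. Compound dosing: one concentration per compound. Timing: polarization read 5 min after assay mix addition, stable 5–60 min. Benchmarks: DMSO as neutral control, TFP as positive control.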
AID977621: wild-type E. coli growth inhibition versus H69 humanized strain – H69 mutant RFP, wild-type GFP, cherry-pick, dose response | activity change, negative = inhibition at 50 µM | shares compounds with Ecoli rRNA inh | 1,900 tested, under 10 active | fluorescence, 24 h;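 active means Wild-type ribosome reporter drop at least double the humanized mutant ribosome reporter drop, growth loss under a set limit; inconclusive means no clear call, values can overlap the other calls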;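 further: wild-type GFP and H69 mutant RFP strains grown together 50/50 in each well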
AID977628: growth of wild-type and h24-humanized E. coli strains – h24 mutant RFP vs wild-type GFP, cherry-pick, dose response; activity change, negative = inhibition at 50 µM; E. coli WT GFP strain growth, fluorescence, 24 h; shares compounds with Ecoli rRNA inh; AID 977628; 1,900 tested, under 10 active;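 active means compound lowering the normal-ribosome reporter at least twice as much as the humanized-ribosome reporter, growth loss under a set limit; inconclusive means no clear call, values can overlap the other calls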;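 further: wild-type GFP and h24 humanized RFP strains co-cultured 1 to 1 per well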
Numbers without * were called inactive. Hits are enriched below; roughly 3% of the tested compounds scored in any of these assays.

How did O=C(NCCCN1CCOCC1)c1sc2cc([N+](=O)[O-])ccc2c1Cl do in these assays?
Cneo AK release: -1.6; PGC1a acetyl inh: -0.1; Statin myotox sup: -0.3; AID977628: -8.63

Results for COc1ccc(OCC(O)CNS(=O)(=O)c2cccc(Cl)c2)cc1 (stereo not drawn) ?
SIRT5 inh: -3.8; Ecoli rRNA inh: -21.4*; Cneo AK release: -3.2; PGC1a acetyl inh: -3.6; Statin myotox sup: 10.3; S100A4 MyoIIA: 9.2; AID977621: -3.68; AID977628: -4.24

Results for O=C(Nc1ccc(F)cc1)N1CCCCN2[C@H](CO)[C@H](c3ccc(C#CC4CC4)cc3)[C@@H]2C1 ?
SIRT5 inh: -3.4; Ecoli rRNA inh: -26.2; Cneo AK release: -0.1; PGC1a acetyl inh: 17.0; Statin myotox sup: 7.2; S100A4 MyoIIA: -1.9

What do the screens show for `C[C@H](CO)N1C[C@H](C)[C@H](CN(C)S(=O)(=O)c2ccc(Cl)cc2)OCCCC[C@H](C)Oc2ccc(NS(=O)(=O)c3ccc(Cl)cc3)cc2C1=O`?
Ecoli rRNA inh: -9.0; Cneo AK release: -11.6; PGC1a acetyl inh: 7.7

What do the screens show for `CC(=O)NCCOc1nc(N2CCCCC2)nc(N2CCCCC2)n1`?
SIRT5 inh: -2.5; Ecoli rRNA inh: -25.2*; Cneo AK release: 0.9; PGC1a acetyl inh: -1.3; Statin myotox sup: 13.1; S100A4 MyoIIA: -4.8; AID977621: -6.6; AID977628: -10.4

How did Cc1cc(C(N)=O)nn1-c1c(Cl)cc(Cl)cc1Cl do in these assays?
SIRT5 inh: 0.5; Ecoli rRNA inh: -30.6*; PGC1a acetyl inh: 1.3; Statin myotox sup: -1.2; S100A4 MyoIIA: -1.4; AID977621: -3.54

How did COc1cc(C2CC(=O)Oc3ccc(C(C)(C)C)cc32)cc(OC)c1OC (stereo not drawn) do in these assays?
SIRT5 inh: -0.3; Ecoli rRNA inh: -18.1; Cneo AK release: 0.7; PGC1a acetyl inh: 10.8; Statin myotox sup: 1.9; S100A4 MyoIIA: -1.4

What do the screens show for `Cc1cccc(C(=O)CC(=O)c2cc(Cl)ccc2O)c1`?
Cneo AK release: -1.4; PGC1a acetyl inh: 4.8; Statin myotox sup: -27.4

How did COc1ccccc1NC(=O)N[C@@H]1CC[C@H](CCn2cc(-c3cccnc3)nn2)O[C@H]1CO do in these assays?
SIRT5 inh: 1.2; Ecoli rRNA inh: 2.9; Cneo AK release: 0.0; PGC1a acetyl inh: -1.1; Statin myotox sup: -0.4; S100A4 MyoIIA: -21.3

Results for CC(C)(Nc1ccccc1)C(=O)c1ccccc1 ?
SIRT5 inh: -3.1; Ecoli rRNA inh: -20.2*; Cneo AK release: -3.3; S100A4 MyoIIA: 35.0; AID977621: -2.9; AID977628: inconclusive

What do the screens show for `Cc1ccc(S(=O)(=O)Nc2ccc3c(c2)C(=O)N([C@@H](C)CO)C[C@@H](C)[C@@H](CN(C)Cc2ccc(C(F)(F)F)cc2)OCCCC[C@H](C)O3)cc1`?
SIRT5 inh: -4.0; Ecoli rRNA inh: 1.9; Cneo AK release: 54.3; PGC1a acetyl inh: -3.7; S100A4 MyoIIA: -0.9

How did Cc1noc(C)c1NC(=O)N(C)C[C@@H]1OCCCC[C@@H](C)Oc2ccc(NC(=O)NC3CCCCC3)cc2C(=O)N([C@H](C)CO)C[C@@H]1C do in these assays?
SIRT5 inh: -2.6; Ecoli rRNA inh: 4.5; Cneo AK release: -1.9; PGC1a acetyl inh: -5.4; S100A4 MyoIIA: 8.5

Results for COC(=O)CN1C(=S)N(c2ccc(F)cc2)C(=O)C1CC(=O)Nc1ccc(OC)cc1 (stereo not drawn) ?
SIRT5 inh: -6.3; Ecoli rRNA inh: -21.6*; Cneo AK release: 2.2; PGC1a acetyl inh: 6.0; Statin myotox sup: 7.7; S100A4 MyoIIA: -0.6; AID977628: -12.9

What do the screens show for `CO[C@@H]1CN(C)C(=O)c2ccc(NC(=O)c3cc(C)on3)cc2OC[C@@H](C)N(C(=O)C2CC2)C[C@H]1C`?
SIRT5 inh: -2.0; Ecoli rRNA inh: -3.0; Cneo AK release: 0.6; Statin myotox sup: 5.9; S100A4 MyoIIA: 18.5

How did COc1ccc(-c2csc(-c3ccc(C(=O)O)cc3)n2)cc1 do in these assays?
SIRT5 inh: -2.5; Ecoli rRNA inh: -0.4; S100A4 MyoIIA: 2.2

How did O=C(Nc1ccc(Nc2ccccc2)cc1)c1c(Cl)cccc1Cl do in these assays?
SIRT5 inh: 2.8; Ecoli rRNA inh: -34.5*; Cneo AK release: -1.2; Statin myotox sup: -39.6; S100A4 MyoIIA: -1.3; AID977621: -15.8

How did COc1ccc2c3c(n(C)c2c1)[C@@H](CO)N(C(=O)C1CCOCC1)CC31CN(C(=O)Nc2cccc(F)c2)C1 do in these assays?
Ecoli rRNA inh: 1.5

What do the screens show for `CC1Cc2cc(S(=O)(=O)N3CCN(c4cccc(Cl)c4)CC3)ccc2N1C(=O)C1CC1` (stereo not drawn)?
SIRT5 inh: -2.4; Ecoli rRNA inh: -25.5*; Cneo AK release: -1.7; PGC1a acetyl inh: 2.9; Statin myotox sup: -22.3; S100A4 MyoIIA: -0.5; AID977621: -5.45; AID977628: -8.8

What do the screens show for `O=C(Nc1ccccc1F)N1C[C@@H]2[C@H](c3ccccc31)[C@@H](CO)N2C(=O)Cc1ccccc1`?
SIRT5 inh: 3.8; Ecoli rRNA inh: -43.6*; Cneo AK release: -0.6; PGC1a acetyl inh: -0.1; Statin myotox sup: 12.5; S100A4 MyoIIA: 2.2; AID977628: inconclusive

What do the screens show for `Cc1cccc(N2CCN(C(=O)N3CCOCC3)CC2)c1C`?
SIRT5 inh: -2.8; Ecoli rRNA inh: 0.2; PGC1a acetyl inh: 11.1; S100A4 MyoIIA: -1.2

What do the screens show for `CC(=O)NC[C@H]1[C@@H](c2ccc(-c3cccc(F)c3)cc2)[C@@H](CO)N1C(C)=O`?
SIRT5 inh: -1.9; Ecoli rRNA inh: 0.2; Cneo AK release: 1.5; PGC1a acetyl inh: 2.0; Statin myotox sup: -6.6; S100A4 MyoIIA: -1.9

Results for COC(=O)c1cc(C(=O)Cc2ccccc2)c[nH]1 ?
SIRT5 inh: -1.8; Ecoli rRNA inh: -21.9*; S100A4 MyoIIA: 5.5; AID977621: -21

Results for O=C(Nc1cccc(Cl)c1)N1C[C@H]2[C@@H](c3ccccc31)[C@@H](CO)N2C(=O)c1ccncc1 ?
SIRT5 inh: 1.6; Ecoli rRNA inh: -23.0*; Cneo AK release: -2.6; PGC1a acetyl inh: -11.5; Statin myotox sup: 10.7; S100A4 MyoIIA: 4.8; AID977628: inconclusive

Results for C/C=C/c1cnc2c(c1)C(=O)N([C@@H](C)CO)C[C@@H](C)[C@H](CN(C)C(=O)NC1CCCCC1)O2 ?
SIRT5 inh: 0.6; Ecoli rRNA inh: 1.4; Cneo AK release: 3.2; PGC1a acetyl inh: -6.1; Statin myotox sup: 50.7; S100A4 MyoIIA: -58.0
